How the values were obtained:
Format in all cases: functional
SF-295 = test: Anticancer activity against human SF295 cells assessed as cell growth at 10^-5 M after 48 hrs by SRB assay; conditions: SF-295, 48 h, read-out: Activity
DU-145 = test: Anticancer activity against human DU145 cells assessed as cell growth at 10^-5 M after 48 hrs by SRB assay; conditions: DU-145, 48 h, read-out: Activity
Outline: (§1)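 NCI-60 single-dose screen at one concentration. Cells grown in RPMI 1640 with 5% FBS and 2 mM L-glutamine, plated at 5000–40,000 cells/well, and pre-incubated 24 h at 37 °C in 5% CO2 before DMSO-dissolved drug was added. Cells fixed with TCA, SRB-stained, absorbance read at 515 nm. Percent growth calculated against time-zero and untreated control plates.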

NCI-H23 = test: Anticancer activity against human NCI-H23 cells assessed as cell growth at 10^-5 M after 48 hrs by SRB assay; conditions: NCI-H23, 48 h, read-out: Activity
SNB-19 = test: Anticancer activity against human SNB19 cells assessed as cell growth at 10^-5 M after 48 hrs by SRB assay; conditions: SNB-19, 48 h, read-out: Activity
HOP-92 = test: Anticancer activity against human HOP92 cells assessed as cell growth at 10^-5 M after 48 hrs by SRB assay; conditions: HOP-92, 48 h, read-out: Activity; outline: as §1
HOP-62 = test: Anticancer activity against human HOP62 cells assessed as cell growth at 10^-5 M after 48 hrs by SRB assay; conditions: HOP-62, 48 h, read-out: Activity; outline: as §1
A549 = test: Anticancer activity against human A549 cells assessed as cell growth at 10^-5 M after 48 hrs by SRB assay; conditions: A549, 48 h, read-out: Activity; outline: as §1
OVCAR-5 = test: Anticancer activity against human OVCAR5 cells assessed as cell growth at 10^-5 M after 48 hrs by SRB assay; conditions: OVCAR-5, 48 h, read-out: Activity
A498 = test: Anticancer activity against human A498 cells assessed as cell growth at 10^-5 M after 48 hrs by SRB assay; conditions: A498, 48 h, read-out: Activity; outline: as §1
786-0 = test: Anticancer activity against human 786-0 cells assessed as cell growth at 10^-5 M after 48 hrs by SRB assay; conditions: 786-0, 48 h, read-out: Activity; outline: as §1
EKVX = test: Anticancer activity against human EKVX cells assessed as cell growth at 10^-5 M after 48 hrs by SRB assay; conditions: read-out: Activity; outline: as §1
U-251 = test: Anticancer activity against human U251 cells assessed as cell growth at 10^-5 M after 48 hrs by SRB assay; conditions: U-251, 48 h, read-out: Activity
Outline: (§2)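 NCI-60 single-dose screen: cells in RPMI 1640 with 5% FBS and 2 mM L-glutamine, plated at 5000–40,000 cells/well by doubling time, and preincubated 24 h at 37 °C. Compound given at one concentration from DMSO stock. Cells TCA-fixed and SRB-stained, absorbance at 515 nm. Percent growth relative to time-zero and untreated controls; inhibition % = 100 − growth %.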

K562 = test: Anticancer activity against human K562 cells assessed as cell growth at 10^-5 M after 48 hrs by SRB assay; conditions: K562, 48 h, read-out: Activity; outline: as §1
NCI-H226 = test: Anticancer activity against human NCI-H226 cells assessed as cell growth at 10^-5 M after 48 hrs by SRB assay; conditions: NCI-H226, 48 h, read-out: Activity
SK-MEL-5 = test: Anticancer activity against human SK-MEL-5 cells assessed as cell growth at 10^-5 M after 48 hrs by SRB assay; conditions: SK-MEL-5, 48 h, read-out: Activity
LOX IMVI = test: Anticancer activity against human LOXIMVI cells assessed as cell growth at 10^-5 M after 48 hrs by SRB assay; conditions: read-out: Activity; outline: as §1
NCI/ADR-RES = test: Anticancer activity against human NCI/ADR-RES cells assessed as cell growth at 10^-5 M after 48 hrs by SRB assay; conditions: read-out: Activity
PC-3 = test: Anticancer activity against human PC3 cells assessed as cell growth at 10^-5 M after 48 hrs by SRB assay; conditions: PC-3, 48 h, read-out: Activity
MDA-MB-468 = test: Anticancer activity against human MDA-MB-468 cells assessed as cell growth at 10^-5 M after 48 hrs by SRB assay; conditions: MDA-MB-468, 48 h, read-out: Activity
OVCAR-8 = test: Anticancer activity against human OVCAR8 cells assessed as cell growth at 10^-5 M after 48 hrs by SRB assay; conditions: OVCAR-8, 48 h, read-out: Activity
HCT-15 = test: Anticancer activity against human HCT15 cells assessed as cell growth at 10^-5 M after 48 hrs by SRB assay; conditions: HCT-15, 48 h, read-out: Activity; outline: as §1
MCF7 = test: Anticancer activity against human MCF7 cells assessed as cell growth at 10^-5 M after 48 hrs by SRB assay; conditions: MCF7, 48 h, read-out: Activity; outline: as §1
NCI-H460 = test: Anticancer activity against human NCI-H460 cells assessed as cell growth at 10^-5 M after 48 hrs by SRB assay; conditions: NCI-H460, 48 h, read-out: Activity
SNB-75 = test: Anticancer activity against human SNB75 cells assessed as cell growth at 10^-5 M after 48 hrs by SRB assay; conditions: SNB-75, 48 h, read-out: Activity; outline: as §2
CCRF-CEM = test: Anticancer activity against human CCRF-CEM cells assessed as cell growth at 10^-5 M after 48 hrs by SRB assay; conditions: read-out: Activity; outline: as §1
SR = test: Anticancer activity against human SR cells assessed as cell growth at 10^-5 M after 48 hrs by SRB assay; conditions: read-out: Activity; outline: as §2
KM12 = test: Anticancer activity against human KM12 cells assessed as cell growth at 10^-5 M after 48 hrs by SRB assay; conditions: KM12, 48 h, read-out: Activity; outline: as §1
SF-268 = test: Anticancer activity against human SF268 cells assessed as cell growth at 10^-5 M after 48 hrs by SRB assay; conditions: SF-268, 48 h, read-out: Activity
SK-OV-3 = test: Anticancer activity against human SKOV3 cells assessed as cell growth at 10^-5 M after 48 hrs by SRB assay; conditions: SK-OV-3, 48 h, read-out: Activity
COLO 205 = test: Anticancer activity against human COLO205 cells assessed as cell growth at 10^-5 M after 48 hrs by SRB assay; conditions: COLO 205, 48 h, read-out: Activity; outline: as §1

Row | Structure (SMILES) | growth at 10 µM (SF-295) [%] | growth at 10 µM (DU-145) [%] | growth at 10 µM (NCI-H23) [%] | growth at 10 µM (SNB-19) [%] | growth at 10 µM (HOP-92) [%] | growth at 10 µM (HOP-62) [%] | growth at 10 µM (A549) [%] | growth at 10 µM (OVCAR-5) [%] | growth at 10 µM (A498) [%] | growth at 10 µM (786-0) [%] | growth at 10 µM (EKVX) [%] | growth at 10 µM (U-251) [%] | growth at 10 µM (K562) [%] | growth at 10 µM (NCI-H226) [%] | growth at 10 µM (SK-MEL-5) [%] | growth at 10 µM (LOX IMVI) [%] | growth at 10 µM (NCI/ADR-RES) [%] | growth at 10 µM (PC-3) [%] | growth at 10 µM (MDA-MB-468) [%] | growth at 10 µM (OVCAR-8) [%] | also measured
1 | O=C(NCCNc1nccc(-c2c(-c3cccc(O)c3)nc3sccn23)n1)c1cc(C(F)(F)F)cc(C(F)(F)F)c1 | 97.1 | 114 | 119 | 123 | 77.1 | 118 | 92.5 | 104 | 112 | 101 | 103 | 105 | 96.2 | 116 | 81.6 | 90.7 | 108 | 82.8 | 101 | 102 | growth at 10 µM (HCT-15): 96.6%; growth at 10 µM (MCF7): 96.3%; growth at 10 µM (NCI-H460): 107%; growth at 10 µM (SNB-75): 87.7%; growth at 10 µM (CCRF-CEM): 84.7%; growth at 10 µM (SR): 98.2%; growth at 10 µM (KM12): 103%; growth at 10 µM (SF-268): 105%; growth at 10 µM (SK-OV-3): 96.3%; growth at 10 µM (COLO 205): 59.8%
2 | O=C(NCCNc1nccc(-c2c(-c3cccc(O)c3)nc3sccn23)n1)Nc1ccccc1 | 99.5 | 110 | 114 | 108 | 90.2 | 150 | 90.7 | 114 | 99.7 | 100 | 118 | 108 | 70.6 | 105 | 69.3 | 79.6 | 101 | 86.6 | 51.1 | 68.1 | growth at 10 µM (HCT-15): 92.7%; growth at 10 µM (MCF7): 93.8%; growth at 10 µM (NCI-H460): 102%; growth at 10 µM (SNB-75): 71.6%; growth at 10 µM (CCRF-CEM): 46%; growth at 10 µM (SR): 90.1%; growth at 10 µM (KM12): 68.8%; growth at 10 µM (SF-268): 79.8%; growth at 10 µM (SK-OV-3): 92.3%; growth at 10 µM (COLO 205): 69.3%
3 | O=C(NCCNc1nccc(-c2c(-c3cccc(O)c3)nc3sccn23)n1)c1ccc(N2CCOCC2)c(C(F)(F)F)c1 | 67.5 | 94.9 | 85.4 | 109 | 38.9 | 96.7 | 64.1 | 91.2 | 47.8 | 60.1 | 74 | 82 | 63 | 69.5 | 40 | 42.2 | 95.4 | 56.6 | 50.2 | 72.8 | growth at 10 µM (HCT-15): 80%; growth at 10 µM (MCF7): 58.7%; growth at 10 µM (NCI-H460): 66.9%; growth at 10 µM (SNB-75): 58%; growth at 10 µM (CCRF-CEM): 56.9%; growth at 10 µM (SR): 76.1%; growth at 10 µM (KM12): 77.5%; growth at 10 µM (SF-268): 79.1%; growth at 10 µM (SK-OV-3): 66.4%; growth at 10 µM (COLO 205): 43.4%
4 | O=C(NCCNc1nccc(-c2c(-c3cccc(O)c3)nc3sccn23)n1)Nc1cc(C(F)(F)F)cc(C(F)(F)F)c1 | 66.8 | 97.1 | 90.9 | 90.8 | 74.4 | 118 | 57.7 | 96.5 | 86 | 82 | 52.2 | 77 | 72.7 | 101 | 59.7 | 60.6 | 87.8 | 51.2 | 57.8 | 52.8 | growth at 10 µM (HCT-15): 79.2%; growth at 10 µM (MCF7): 67.5%; growth at 10 µM (NCI-H460): 51.8%; growth at 10 µM (SNB-75): 66.1%; growth at 10 µM (CCRF-CEM): 39.1%; growth at 10 µM (SR): 65.3%; growth at 10 µM (KM12): 43.1%; growth at 10 µM (SF-268): 69.4%; growth at 10 µM (SK-OV-3): 89.3%; growth at 10 µM (COLO 205): 45.1%
